Measurements published in publication PMC10950693 (International Journal for Parasitology: Drugs and Drug …, 2024).

Assay: Cytotoxicity against murine macrophages, alamarBlue, 24 h
Format: cell-based
Settings: mouse, J774A.1 murine macrophages
How it was run: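 J774A.1 macrophages were kept in DMEM with 10% FBS at 37 °C, 5% CO2. Cells were seeded at 10^4/well and allowed 3–4 h to adhere. Serial dilutions were added with 10% alamarBlue for 24 h at 37 °C, 5% CO2, then fluorescence was read. CC50 was derived by four-parameter variable-slope nonlinear regression.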

SMILES: CCCCCCCCCCCCCCCCOP(=O)([O-])OCC[N+](C)(C)C [M, miltefosine]
- CC50 at 24 h: 72.2 ± 8.85 µM

SMILES: O=C(Cn1ccnc1[N+](=O)[O-])NCc1ccccc1 [B, benznidazole]
- CC50 at 24 h: 399.9 ± 1.4 µM
